RAM network inh: yeast RAM network inhibition; S. cerevisiae dse1pr::URA3 reporter, 5-FOA growth OD615, 2 d; analog-sensitive cbk1-as2 kinase mutant strain; inhibition, % at 50 µM; 190,000 tested, 1.8% active; AID 868;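 active means inhibition above a set limit, 3 SD over mean compound inhibition, cut at about 8.4% in these data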;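 further: 0% = DMSO-only wells with no growth and 100% = 10 µM 1-NA-PP1 full growth; inhibition rescues growth on 5-FOA so higher OD means more RAM inhibition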
HMGR II inh: blocks class II HMG-CoA reductase of Enterococcus faecalis; 190,000 tested, 0.41% active; purified E. faecalis HMGR, NADPH absorbance 340 nm kinetic; inhibition, % at 10 µM; AID 1066;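 active means inhibition above a set limit, the median over all tested compounds plus 3 SD, cut at about 9.5% in these data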;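 further: enzyme runs in reverse so mevalonate oxidation gives rising NADPH absorbance; 0% = complete reaction with DMSO and 100% = background rate lacking mevalonate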
BB579 growth dn: chemicals that inhibit yeast BB579 growth in restrictive medium (lifespan-shortening candidates); S. cerevisiae BB579 growth, OD615, 48 h; inhibition, % at 10 µM; 140,000 tested, 0.51% active; AID 804;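 active means inhibition above a set limit, 3 SD over the mean compound inhibition, cut at about 44% in these data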
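test system = yeast BB579 (DeaD) | buffer or medium = restrictive CSMM-D medium | doses = single compound dose of 10 µM, 0.25% DMSO final | times = 4 h preincubation and 48 h exposure at 30 °C | technique = culture absorbance at 615 nm | benchmarks = amphotericin B 10 µg/mL, positive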
b-catenin transl: beta-catenin nuclear translocation modulation | HeLa beta-catenin nuclear translocation, immunofluorescence imaging | nuclear translocation activity, % at 5 µM | 190,000 tested, 0.3% active | AID 1665;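 active means nuclear translocation activity above 50% at 5 µM, with a well cell count of 50 or more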;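 further: per-cell ratio of nuclear to cytoplasmic median beta-catenin stain intensity; plate controls were DMSO negative control for no effect and GSK-3 inhibitor IX positive control for full effect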
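Test system: HeLa cells, endogenous beta-catenin; Compound: single 5 µM dose plus 0.02–20 µM confirmation series; Times: compound exposure 24 h at 37°C; Signal: fluorescence imaging of beta-catenin antibody stain plus DAPI; Read-out: % activation, nuclear-to-cytoplasmic median beta-catenin signal ratio per cell.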
MT stabilizer: microtubule stabilization, imaging screen | HeLa tubulin immunostaining HCS, 24 h; share of cells brighter than vehicle mean+2SD | % tubulin-high responders, % at 10 µM | 200,000 tested, 0.83% active | AID 2205;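 active means plate Z-score above 3 for both tubulin-high and condensed-nucleus cell shares, with cell loss under 80%, at 10 µM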;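 further: anti alpha tubulin signal scored within the nucleus-defined area of each cell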
Yeast lifespan up: yeast lifespan extension. AID 775. S. cerevisiae growth with nicotinamide, OD615; deaD strain in restrictive glucose medium. inhibition of the nicotinamide effect, % at 10 µM. 130,000 tested, 0.68% active;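 active means inhibition above a set limit, placed 3 SD over the median of all compounds, cut at about 26% in these data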;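 further: 0% = nicotinamide-treated wells and 100% = cells grown without nicotinamide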
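Measured by: optical density (absorbance) at 615 nm; System: modified budding yeast, DeaD strain; Medium: restrictive CSMM-D dextrose medium; Timing: 4 h preincubation then 48 h treatment at 30 °C.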
Active calls of the source: *. Most compounds without a hit are left out; they make up all but 3.5% or so of the library.

Oc1ccccc1OCc1nc2ccccc2s1 was read as RAM network inh 0.3, HMGR II inh -0.9, BB579 growth dn -20.0, b-catenin transl 1.0, MT stabilizer 4.3 and Yeast lifespan up -5.1.
For Cc1ccc(NC(=O)c2sc(N)nc2-c2ccc([N+](=O)[O-])cc2)c(C)c1 the results were b-catenin transl -0.4.
For CC(C)(C)NC(=O)/C(=C\c1ccco1)NC(=O)c1cccs1 the results were RAM network inh 1.3, HMGR II inh 10.6*, BB579 growth dn -23.9, b-catenin transl -0.5, MT stabilizer 3.2 and Yeast lifespan up 4.3.
For CSc1ccc(/C=N/NC(=O)c2cc(O)cc(O)c2)cc1 the results were RAM network inh 3.2, HMGR II inh -2.4, BB579 growth dn -3.8, b-catenin transl -0.8, MT stabilizer 2.5 and Yeast lifespan up 1.1.
For Cc1ccc2nc(NC(=O)C3CCCN3C(=O)OC(C)(C)C)sc2c1 (stereo not drawn) the results were RAM network inh 0.7, HMGR II inh -4.4, b-catenin transl -2.5 and MT stabilizer 2.1.
Screening Cc1nn(Cc2ccccc2)c(Cl)c1C(=O)OCc1nnc(-c2ccc(Cl)cc2)o1 returned RAM network inh 8.6*, HMGR II inh -1.2, BB579 growth dn -28.0, b-catenin transl -1.8, MT stabilizer 3.3 and Yeast lifespan up -7.3.
CCCOC(=O)c1ccc(Oc2c(-c3ccc(OC)cc3O)n[nH]c2C)cc1 was read as RAM network inh 10.4*, HMGR II inh 0.2, BB579 growth dn -41.2, b-catenin transl 1.2, MT stabilizer 5.4 and Yeast lifespan up -23.7.
For COc1ccc(N2C(=O)C3NN=C(C(=O)OCc4ccccc4)C3C2=O)cc1 (stereo not drawn) the results were RAM network inh 0.0, HMGR II inh 2.6, b-catenin transl -0.9 and MT stabilizer 2.6.
Screening Cc1nc(SCc2ccccc2F)c2cnn(-c3ccccc3)c2n1 returned RAM network inh 10.9*, HMGR II inh -1.4, b-catenin transl 4.0 and MT stabilizer 3.1.
`O=C(Nc1ccc(N2CCOCC2)cc1)c1ccc(Cl)nc1` gave RAM network inh 2.7, HMGR II inh 0.7, BB579 growth dn -21.8, b-catenin transl -3.3, MT stabilizer 3.4 and Yeast lifespan up -20.7.
C=CCN(Cc1cn(C)nc1-c1cccc(Cl)c1)C1CCS(=O)(=O)C1 (stereo not drawn) was read as RAM network inh -0.5, HMGR II inh 3.6, b-catenin transl -1.0 and MT stabilizer 3.8.
`Cc1cc(N/N=C/c2ccc([N+](=O)[O-])o2)nc2ccccc12` gave RAM network inh 0.3, HMGR II inh -1.7, b-catenin transl 2.3 and MT stabilizer 2.9.
`CCCCCC(C)NC(=O)c1ccoc1C` (stereo not drawn) gave RAM network inh -0.1, HMGR II inh 10.6*, BB579 growth dn -10.5 and MT stabilizer 1.4.
Screening CN1C(=O)c2ccc(N(C)C)cc2C1=O returned RAM network inh -0.5, HMGR II inh -0.2, BB579 growth dn 20.7, b-catenin transl -2.3 and MT stabilizer 4.1.
`COc1cccc2c(SCC(=O)N/N=C/c3ccccc3)cc(C)nc12` gave RAM network inh -0.2, HMGR II inh -12.0, BB579 growth dn -1.8, b-catenin transl 8.0, MT stabilizer 3.5 and Yeast lifespan up 1.6.
For CCCn1c(SCC(=O)Nc2nnc(CC)s2)nnc1-c1ccncc1 the results were RAM network inh 0.8, HMGR II inh -4.6, b-catenin transl 1.2 and MT stabilizer 1.4.
For O=C(NCC1CCCO1)c1ccc(Cl)c(F)c1F (stereo not drawn) the results were RAM network inh 0.8, HMGR II inh 15.3*, BB579 growth dn -25.4, b-catenin transl -4.7, MT stabilizer 1.7 and Yeast lifespan up -7.4.
Screening Clc1ccc(OCc2noc(-c3ccsc3)n2)c(Cl)c1 returned b-catenin transl -1.0.
Cn1c(/C(C#N)=N/O)nc2ccccc21 was read as RAM network inh 0.2, HMGR II inh 10.9*, BB579 growth dn -46.3, b-catenin transl -1.0 and MT stabilizer 2.2.
`COc1ccc(Cn2c(=O)c3[nH]cnc3n(-c3ccccc3C)c2=O)cc1` gave b-catenin transl 73.4*.
CCc1cc(-c2n[nH]c(C)c2Oc2ccc(C(C)C)cc2)c(O)cc1O was read as RAM network inh -0.4, HMGR II inh -5.3, BB579 growth dn 89.8*, b-catenin transl -2.1, MT stabilizer 1.3 and Yeast lifespan up -14.1.
For CC1(C)CC(=O)C(=Cc2cn(CCC#N)nc2-c2ccc(Cl)cc2)C(=O)C1 the results were RAM network inh 2.8, HMGR II inh 1.0, BB579 growth dn -51.1, b-catenin transl -1.0, MT stabilizer 3.1 and Yeast lifespan up 38.8*.
Screening O=C(NC1CCCCC1)C1CC(=O)N(c2cccc([N+](=O)[O-])c2)C1 (stereo not drawn) returned RAM network inh 0.3, HMGR II inh 1.6, b-catenin transl -1.3 and MT stabilizer 3.5.
`CC1=CC(C)(C)[N+](C)(C)c2ccccc21` gave RAM network inh 0.8, HMGR II inh 0.8, b-catenin transl -0.3 and MT stabilizer 1.4.
Screening O=C(Nc1ccc(N2C(=O)C3C4C=CC(C4)C3C2=O)cc1Cl)c1cccs1 (stereo not drawn) returned RAM network inh 9.8*, HMGR II inh 3.8, b-catenin transl -3.0 and MT stabilizer 2.9.
Cc1ccccc1Nc1nnc(SCc2nc3ccccc3c(=O)[nH]2)s1 was read as RAM network inh -0.3, HMGR II inh 13.8*, b-catenin transl -0.7 and MT stabilizer 2.0.
N#CCCn1cc(/C=N/NC(N)=S)c(-c2ccc(-c3ccccc3)cc2)n1 was read as RAM network inh 3.0, HMGR II inh -0.8, b-catenin transl 0.4 and MT stabilizer 4.9.
`CCc1ccc(-c2csc(NC(=O)C3CCCO3)c2C(=O)OC(C)C)cc1` (stereo not drawn) gave RAM network inh 10.1*, HMGR II inh 0.9, BB579 growth dn -35.9, b-catenin transl -0.5, MT stabilizer 1.8 and Yeast lifespan up -14.1.
Cc1cc(NC(=O)c2cc(-c3ccco3)on2)nn1Cc1ccc(Cl)cc1 was read as RAM network inh 6.0, HMGR II inh -6.8, BB579 growth dn -18.9, MT stabilizer 18.3* and Yeast lifespan up 2.1.

High-throughput results deposited in PubChem BioAssay by several laboratories.
